Screening data as filed in PubChem BioAssay.
Only some compounds are listed: those with a hit (about 3.1% of all), similar ones and a draw of the others.
KCNK9 block: inhibitors of human KCNK9 two-pore domain potassium channel; Q9NPC2; HEK293 KCNK9, FluxOR thallium flux fluorescence; hits give low values; B-score at 10 µM; actives 1.2% (n = 310,000);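 active = ratio B-score over 3 SD below the library mean, with starting fluorescence within 5 SD of its mean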;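 also: negative B-score means less thallium flux so channel inhibition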
hERG rescue: compounds protecting human hERG from proarrhythmic drug block | AID 1511 | actives 0.51% (n = 310,000) | activation (rescue from dofetilide block), less the hit threshold, % at 10 µM | CHO-hERG, FluxOR thallium flux, dofetilide IC70 present;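 active = activation above the mean of controls blocked by dofetilide plus 5 SD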;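 also: thallium influx through hERG after potassium depolarization seen as dye fluorescence rise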
Target sequence (Q12809 whole entry, looked up): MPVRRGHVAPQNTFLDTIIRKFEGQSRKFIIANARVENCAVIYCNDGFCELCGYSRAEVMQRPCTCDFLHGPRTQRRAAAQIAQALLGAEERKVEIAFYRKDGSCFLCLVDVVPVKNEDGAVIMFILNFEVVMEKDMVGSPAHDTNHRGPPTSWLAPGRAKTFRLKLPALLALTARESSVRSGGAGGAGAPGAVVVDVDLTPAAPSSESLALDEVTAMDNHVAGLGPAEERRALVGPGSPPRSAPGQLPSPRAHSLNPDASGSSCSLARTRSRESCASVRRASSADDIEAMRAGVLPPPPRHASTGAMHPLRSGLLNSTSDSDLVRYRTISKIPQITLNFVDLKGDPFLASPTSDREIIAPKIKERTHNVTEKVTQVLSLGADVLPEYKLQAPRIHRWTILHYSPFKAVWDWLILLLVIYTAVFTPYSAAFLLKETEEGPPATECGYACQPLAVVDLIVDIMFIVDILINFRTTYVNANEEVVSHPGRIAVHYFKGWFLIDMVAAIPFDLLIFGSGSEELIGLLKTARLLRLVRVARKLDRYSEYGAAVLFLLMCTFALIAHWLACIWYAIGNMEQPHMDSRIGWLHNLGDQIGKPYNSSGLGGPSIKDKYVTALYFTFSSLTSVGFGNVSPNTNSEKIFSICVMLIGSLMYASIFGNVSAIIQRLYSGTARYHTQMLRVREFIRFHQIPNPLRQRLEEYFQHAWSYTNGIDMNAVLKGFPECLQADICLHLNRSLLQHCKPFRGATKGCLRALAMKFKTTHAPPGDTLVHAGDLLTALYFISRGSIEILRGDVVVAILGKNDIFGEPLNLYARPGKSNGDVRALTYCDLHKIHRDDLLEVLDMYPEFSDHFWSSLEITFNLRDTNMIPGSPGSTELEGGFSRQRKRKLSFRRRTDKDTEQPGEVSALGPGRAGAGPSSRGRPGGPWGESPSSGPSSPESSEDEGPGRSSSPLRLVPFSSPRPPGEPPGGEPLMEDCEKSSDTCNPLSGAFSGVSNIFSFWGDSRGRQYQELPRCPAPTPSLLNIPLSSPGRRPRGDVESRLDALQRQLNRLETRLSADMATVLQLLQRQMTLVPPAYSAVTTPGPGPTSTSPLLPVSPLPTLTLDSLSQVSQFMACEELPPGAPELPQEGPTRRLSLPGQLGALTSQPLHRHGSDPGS
KCNK3 block: human KCNK3 channel inhibition, primary screen; B-score at 10 µM; AID 602410; CHO-KCNK3 thallium flux, FluxOR fluorescence; hits give low values; actives 0.84% (n = 340,000); O14649;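 active = B-score under library mean minus 4 SD, starting fluorescence ratio at most library mean plus 5 SD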;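 also: more negative B-score means stronger inhibition of thallium flux through KCNK3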
KCNQ1 block: human KCNQ1 channel inhibition. P51787. CHO-K1 KCNQ1, FluxOR thallium flux fluorescence; hits give high values. B-score at 10 µM. actives 1.3% (n = 310,000). AID 2642;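 active = compounds whose thallium flux B-score, printed positive for inhibition, exceeds three library SD while starting fluorescence stays within three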;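 also: channel opened by potassium depolarization with thallium stimulus after 20 min compound exposure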
KCNQ1 act: human KCNQ1 channel potentiation or activation. P51787. CHO-K1 KCNQ1, thallium flux FluxOR fluorescence; hits give high values. B-score at 10 µM. actives 0.35% (n = 310,000);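 active = fluorescence ratio B-score, a plate-corrected score, at least three library SD, with initial intensity B-score within 5 SD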
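System: Stable KCNQ1 CHO-K1 line | Incubation: 90 min dye loading and 20 min compound exposure, both at room temperature | Measure: Ratio B score | Medium: Assay buffer for compound exposure, DMSO matched across wells | Compound dosing: Single-concentration screen | Probe or stimulus: K+/Tl+ depolarizing stimulus | Measured by: Kinetic FluxOR fluorescence, 10 s baseline plus 110 s post-stimulus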
KCNQ1 block val: reconfirmed blocker of the human KCNQ1 potassium channel; actives 93% (n = 1,600); inhibition, % at 10 µM; KCNQ1 cell line, FluxOR thallium flux fluorescence; shares compounds with KCNQ1 block; AID 588353;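 active = primary screen active, with duplicate mean exceeding buffer control mean plus 3 SD of buffer wells, cut at about 28% in these data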;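 also: 0% = buffer control ratio and 100% = XE991 inhibitor control ratio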
CHO Tl flux: activity in parental CHO cells lacking KCNQ1; shares compounds with KCNQ1 block; parental CHO-K1, FluxOR thallium flux fluorescence ratio; hits give low values; zero means no signal rise above baseline; fluorescence ratio (Tl flux) at 10 µM; actives 21% (n = 1,600);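 active = mean of duplicate thallium-flux fluorescence ratios in parental host cells more than 5 SD below the buffer control mean, cut at about 0.38 in these data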;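 also: ratio is peak minus minimum fluorescence divided by baseline fluorescence; actives read low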
KCNQ1 APC inh: human KCNQ1 inhibition validated by electrophysiology | KCNQ1-CHO cells, automated patch clamp current | actives 20% (n = 490) | shares compounds with KCNQ1 block | calls only at 10 µM;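 active = KCNQ1 current drop exceeding 3 SD of negative control wells, seen in both duplicate runs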;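 also: steady state current during a 2 s step from -80 to +40 mV; negative values mean current inhibition and positive values mean potentiation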
KCNQ2 inh: rat KCNQ2 inhibition in KCNQ1 inhibitor specificity screen. shares compounds with KCNQ1 block. KCNQ2 cells, FluxOR thallium flux fluorescence. inhibition, % at 10 µM. actives 71% (n = 1,600). AID 651746;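 active = mean percent inhibition of the KCNQ2 thallium signal more than 5 SD above the buffer-only control wells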;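 also: KCNQ2 expressed in CHO cells; 0% = buffer control wells and 100% = XE-991 inhibitor control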
KCNQ1-KCNE1 inh: selectivity of KCNQ1 inhibitors: inhibition of human KCNQ1/KCNE1 channel; shares compounds with KCNQ1 block; KCNQ1/KCNE1 cells, FluxOR thallium flux fluorescence; inhibition, % at 10 µM; actives 77% (n = 1,600); AID 652147;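 active = mean percent inhibition of duplicate wells above the buffer-only control mean plus 3 SD of those controls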;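 also: 0% = buffer only wells and 100% = XE-991 inhibitor control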
Starred values were filed as active, the others as inactive; i = inactive; nt = no result shown; + = active, no number.

SMILES	KCNK9 block	hERG rescue	KCNK3 block	KCNQ1 block	KCNQ1 act	KCNQ1 block val	CHO Tl flux	KCNQ2 inh	KCNQ1-KCNE1 inh	others
COc1ccccc1-c1ccc(SCc2cccc(C)c2)nn1	i	-25	i	11*	i	0	0.49	60%*	i
COC(=O)CN1C(c2ccccc2O)Nc2ccc(Br)cc2C1c1ccccc1 (stereo not given)	-6.6*	-10	i	8*	i	98*	0.36*	86%*	132%*
COc1ccc(C(=O)COC(=O)c2nn(C)cc2Cl)cc1	i	-5	i	i	i	nt	nt	nt	nt
Cc1cc(C)n(CCCNC(=O)c2ccc(S(=O)(=O)NCc3ccco3)cc2)n1	i	-15	i	i	i	nt	nt	nt	nt
Cc1ccc(Cl)cc1N1CCN(C(=O)c2ccc(CN3CCOCC3)cc2)CC1	i	-3	i	i	i	nt	nt	nt	nt
O=C(c1cc(-c2ccc(Cl)cc2)n(-c2cc(Cl)ccc2Cl)n1)N1CCOCC1	i	-7	i	7*	i	62*	0.48	81%*	86%*
CC(NC(=O)c1cc(COc2ccc3ncccc3c2)on1)c1ccc(F)cc1 (stereo not given)	i	-26	i	10*	i	108*	0.44	92%*	92%*	KCNQ1 APC inh=+
O=S(=O)(c1ccccc1)N1CCN(Cc2c(O)ccc3ccccc23)CC1	nt	nt	i	nt	nt	nt	nt	nt	nt
Cc1ccccc1NC(=O)c1cccc(NC(=O)c2ccco2)c1	i	-9	i	i	i	nt	nt	nt	nt
N#CC(C#N)=C1SC(=Nc2ccccc2)C(=Nc2ccccc2)N1c1ccccc1	nt	nt	i	nt	nt	nt	nt	nt	nt
CCC1(CC)NC(=O)N(CC(=O)Nc2ccc(C)cc2C)C1=O	nt	nt	i	nt	nt	nt	nt	nt	nt
COc1ccc(CN(C(=O)CSc2nnc(-c3ccc(F)cc3)o2)c2ccc(F)cc2)cc1	i	-12	i	i	i	nt	nt	nt	nt
CC(=O)N1CCCc2cc(S(=O)(=O)N3CCCC(C(=O)N4CCN(c5ccccc5)CC4)C3)ccc21 (stereo not given)	i	-14	i	i	i	nt	nt	nt	nt
O/C=c1\ccc2cccc3nc(C(F)(F)F)nc1c23	-7.6*	-8	i	19*	i	140*	0.31*	i	i
Cn1ncc(Br)c1NC(=O)Nc1ccc(OC(F)(F)F)cc1	i	-12	i	8*	i	79*	0.49	132%*	i
O=C(NC(c1cccnc1)C(F)(F)F)c1cc(COc2ccc3c(c2)CCCC3)on1 (stereo not given)	i	-16	i	16*	i	138*	0.36*	118%*	+
CCC(=O)Nc1ccc(Cl)c(-c2nc3ncccc3o2)c1	i	-13	i	i	i	nt	nt	nt	nt
CC(C)(C)c1ccc(-n2ncc3c2CCCC3NC(=O)CCN2CCCC2=O)cc1 (stereo not given)	i	-13	i	i	i	nt	nt	nt	nt
Cc1onc(-c2ccccc2)c1C(=O)Nc1nc(-c2ccc(F)c(F)c2)cs1	i	-8	i	7*	i	104*	0.52	109%*	120%*	KCNQ1 APC inh=i
COc1ccc(N(CC(=O)NC2CC3CCC2C3)S(=O)(=O)c2ccccc2)cc1Cl (stereo not given)	i	-1	i	7*	i	114*	0.42	i	126%*	KCNQ1 APC inh=+
O=C(C1CCCN1C(=O)c1cccs1)N1CCc2ccccc21 (stereo not given)	i	-8	i	i	i	nt	nt	nt	nt
CCCc1nn(-c2ccccc2)c2c1C(c1cccs1)C(C#N)=C(N)O2 (stereo not given)	i	-4	i	7*	i	0	0.41	i	i
CCOc1cc(/C=N/NC(=O)c2nnn(-c3nonc3N)c2C)ccc1OCc1cccc(F)c1	i	-5	i	i	i	nt	nt	nt	nt
Cc1ccc(SCCNC(=O)/C=C/c2ccc(Cl)cc2)cc1	i	-6	i	i	i	nt	nt	nt	nt
CCn1ccnc1CNC(=O)CC1C(=O)NCCN1Cc1ccc(OC)cc1OC (stereo not given)	i	-13	i	i	i	nt	nt	nt	nt
SMILES	KCNK9 block	hERG rescue	KCNK3 block	KCNQ1 block	KCNQ1 act	KCNQ1 block val	CHO Tl flux	KCNQ2 inh	KCNQ1-KCNE1 inh	others
O=C(CNCCC1=CCCCC1)Nc1ccccc1N1CCCCC1	i	-19	i	8*	i	132*	0.37*	110%*	179%*
CCOC(=O)CC1CCCCN1C(=O)c1cc(COc2cccc3cnccc23)on1 (stereo not given)	i	-19	i	11*	i	136*	0.48	92%*	58%*	KCNQ1 APC inh=i
Cc1ccsc1C(=O)OCc1csc(-c2ccccc2)n1	-7.8*	-12	i	7*	i	146*	0.41	127%*	+	KCNQ1 APC inh=i
CCCCN(c1nc2ccccc2nc1Cl)S(=O)(=O)c1ccc(C)cc1	i	-24	i	11*	i	107*	0.36*	118%*	144%*
CC(C)CNC(=O)CSc1n[nH]c(=O)n1CCc1ccccc1	i	0	i	i	i	nt	nt	nt	nt
N=C1/C(=C/c2cccs2)C(=O)N=C2SN=C(SCc3ccccc3)N12	i	-10	i	i	i	nt	nt	nt	nt
ClCc1nc2ccccc2n1Cc1ccccc1	i	-15	i	7*	i	0	0.45	84%*	i
O=C(CSC1=NS(=O)(=O)c2ccccc21)Nc1ccccc1	i	-24	i	7*	i	78*	0.4	85%*	122%*
Nc1nonc1-c1nc2ccccc2n1CC(=O)Nc1ccccc1	i	-4	i	i	i	nt	nt	nt	nt
Cc1ccc2cc(NC(=O)c3ccccc3C)ccc2n1	i	-1	i	i	i	nt	nt	nt	nt
CC(C)Cn1c(=O)c(C(=O)Nc2ccccc2S(N)(=O)=O)c(O)c2ccccc21	i	-9	i	8*	i	118*	0.41	63%*	148%*
Cc1ccc(S(=O)(=O)NCc2ccncc2)c(C)c1C	i	-20	i	7*	i	56*	0.51	i	i
COc1ccc(CC(=O)Nc2c3c(nn2C(C)(C)C)CS(=O)(=O)C3)cc1OC	i	-5	i	i	i	nt	nt	nt	nt
